Experimental data taken from ChEMBL document CHEMBL1143169, “Highly water-soluble prodrugs of anthelmintic benzimidazole carbamates: synthesis, pharmacodynamics, and pharmacokinetics” (J Med Chem, 2008).
Active and inactive are the calls of the source. The rule behind the calls is not given here.

What was measured:
[1] = Aqueous stability of the compound; format: physicochemical; settings: buffer
Method in brief: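 The compound was dissolved in water at 50 mM and held at pH 5 and at pH 9 for 8 h at room temperature. Remaining intact compound was measured by UV-HPLC.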

[2] = Aqueous solubility at pH 7.4; format: physicochemical
[3] = tested on: Oesophagostomum dentatum; test: Anthelmintic activity against Oesophagostomum dentatum infected pig assessed as reduction in fecal egg shedding; format: functional
[4] = tested on: Oesophagostomum dentatum; test: Anthelmintic activity against Oesophagostomum dentatum infected pig assessed as worm burden reduction; format: functional
[5] = Tmax in pig at 5.0 mg/kg, po; format: ADME, organism-based, Sus scrofa; design: dose 5 mg/kg, route oral; settings: in vivo
Method in brief: (§1)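 Swine received a single oral dose of 5.0 mg/kg, given as an aqueous solution or suspension. Plasma levels of fenbendazole, fenbendazole sulfoxide and fenbendazole sulfone were measured over time. Cmax, Tmax and AUC were derived for each analyte.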

[6] = AUC in pig at 5.0 mg/kg, po; format: ADME, organism-based, Sus scrofa; design: dose 5 mg/kg, route oral; settings: plasma; method in brief: as §1
[7] = tested on: Sus scrofa; test: Tmax in pig at 5.0 mg/kg, po assessed as fenbendazole sulfone level; format: ADME, organism-based; design: dose 5 mg/kg, route oral; settings: in vivo; method in brief: as §1
[8] = tested on: Sus scrofa; test: AUC in pig at 5.0 mg/kg, po assessed as fenbendazole sulfone level; format: ADME, organism-based, Plasma; design: dose 5 mg/kg, route oral; settings: in vivo; method in brief: as §1
[9] = Cmax in pig at 5.0 mg/kg, po; format: ADME, organism-based, Sus scrofa; design: dose 5 mg/kg, route oral; settings: in vivo; method in brief: as §1
[10] = tested on: Sus scrofa; test: Cmax in pig at 5.0 mg/kg, po assessed as fenbendazole sulfone level; format: ADME, organism-based; design: dose 5 mg/kg, route oral; settings: in vivo; method in brief: as §1
[11] = tested on: Sus scrofa; test: AUC in pig at 5.0 mg/kg, po assessed as fenbendazole sulfoxide level; format: ADME, organism-based, Plasma; design: dose 5 mg/kg, route oral; settings: in vivo; method in brief: as §1
[12] = tested on: Sus scrofa; test: Tmax in pig at 5.0 mg/kg, po assessed as fenbendazole sulfoxide level; format: ADME, organism-based; design: dose 5 mg/kg, route oral; settings: in vivo; method in brief: as §1
[13] = tested on: Sus scrofa; test: Cmax in pig at 5.0 mg/kg, po assessed as fenbendazole sulfoxide level; format: ADME, organism-based; design: dose 5 mg/kg, route oral; settings: in vivo; method in brief: as §1
[14] = tested on: Sus scrofa; test: (§2) AUC in pig at 6.8 mg/kg, po assessed as sodium (2-(methoxycarbonyl)-5-(phenylsulphonyl)-1H-benzo[d]imidazol-1-yl)methyl phosphate level; format: ADME, organism-based, Plasma; design: dose 6.8 mg/kg, route oral; settings: in vivo
[15] = tested on: Sus scrofa; test: Cmax in pig at 6.8 mg/kg, po assessed as sodium (2-(methoxycarbonyl)-5-(phenylsulphonyl)-1H-benzo[d]imidazol-1-yl)methyl phosphate; format: ADME, organism-based; design: dose 6.8 mg/kg, route oral; settings: in vivo
[16] = tested on: Sus scrofa; test: Cmax in pig at 6.8 mg/kg, po; settings: in vivo
[17] = tested on: Sus scrofa; test: (§3) Tmax in pig at 6.8 mg/kg, po assessed as sodium (2-(methoxycarbonyl)-5-(phenylsulphonyl)-1H-benzo[d]imidazol-1-yl)methyl phosphate level; format: ADME, organism-based; design: dose 6.8 mg/kg, route oral; settings: in vivo
[18] = tested on: Sus scrofa; test: as §2; format: ADME, organism-based, Plasma; design: dose 6.8 mg/kg, route oral; settings: in vivo; remark: listed apart in the source
[19] = tested on: Sus scrofa; test: as §3; format: ADME, organism-based; design: dose 6.8 mg/kg, route oral; settings: in vivo; remark: listed apart in the source

In the case of `CCCSc1ccc2c(c1)nc(NC(=O)OC)n2COP(=O)([O-])O.[Na+]`, the Stability [1] is reported as > 8 h and the solubility [2] is reported as > 50 mM.

For `COC(=O)Nc1nc2cc(Sc3ccccc3)ccc2[nH]1`, the Activity [3] was “Active” and the Activity [4] was “Active”.

With `COC(=O)Nc1nc2cc(C(=O)c3ccc(F)cc3)ccc2n1COP(=O)([O-])O.[Na+]` the Stability [1] was > 8 h and the solubility [2] was > 50 mM.

`COC(=O)Nc1nc2ccc(Sc3ccccc3)cc2[nH]1` [FENBENDAZOLE] showed a Tmax [5] of 5.4 h, an AUC [6] of 310 ng·h/mL and a Tmax [7] of 34 h. The AUC [8] was 12730 ng·h/mL, the Cmax [9] was 50 ng/mL and the Cmax [10] was 380 ng/mL. For the same molecule, the AUC [11] was 35000 ng·h/mL, the Tmax [12] was 17 h and the Cmax [13] was 1090 ng/mL.

With `COC(=O)Nc1nc2cc([S+]([O-])c3ccccc3)ccc2n1COP(=O)([O-])O.[Na+]` (stereo unspecified) the Stability [1] was > 8 h and the solubility [2] was > 50 mM.

In the case of `COC(=O)Nc1nc2cc(C(=O)c3ccccc3)ccc2n1COP(=O)([O-])O.[Na+]`, the Stability [1] is reported as > 8 h and the solubility [2] is reported as > 50 mM.

With `COC(=O)Nc1nc2cc(Sc3ccccc3)ccc2n1COP(=O)([O-])O.[Na+]` the Activity [3] was “Active”, the Stability [1] was > 8 h and the AUC [14] was 31150 ng·h/mL. The Cmax [15] was 780 ng/mL, the Cmax [16] was 1410 ng/mL and the solubility [2] was 130 mM. The Tmax [17] was 15 h, the AUC [18] was 58770 ng·h/mL and the Activity [4] was “Active”. The Tmax [19] was 36 h.

For `CCCCc1ccc2c(c1)nc(NC(=O)OC)n2COP(=O)([O-])O.[Na+]`, the Stability [1] was > 8 h and the solubility [2] was > 50 mM.
